# Assay results taken from the RNAGym collection of RNA variant scans (doi:10.1126/science.aae0568).
# Variants at the floor of the assay were thinned out.
# B1: tRNA (parent)
# chain: GUUCCGUUGGCGUAAUGGUAACGCGUCUCCCUCCUAAGGAGAAGACUGCGGGUUCGAGUCCCGUACGGAACG
# Variants of: B1
# Assay: yeast fitness relative to wild type (ratio to wild type); higher = fitter; tRNA-Arg(CCU), competitive growth, 37 C, YPD
# Summary of the method: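 Variants of the tRNA-Arg(CCU) gene were chemically synthesised with a 3% per-site mutation rate across 69 sites and placed at the native genomic locus in Saccharomyces cerevisiae. Six parallel replicates of the pooled strains were competed in YPD at 37°C for 24 hours, and gene amplicons from the start and end populations were read by 100-nucleotide paired-end sequencing. Darwinian fitness relative to wild type was derived from changes in genotype frequencies. Genotypes required ≥ 100 starting reads, and estimates < 0.5 were set to 0.5.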
row,Variant,yeast fitness
1,U7C G17A C22U,0.651
2,U7C G12A A45C C61G A65C,≤ 0.5
3,U7C A15G G51C A57U,≤ 0.5
4,U7C C24A G68A,≤ 0.5
5,U7C C11G U13G C30U A70C,≤ 0.5
6,U7A U54A U59C U64C,≤ 0.5
7,U7C U13G C30U,≤ 0.5
8,U7C C29G G44C,0.567
9,U7A U8G C34A G58C C62A A69C,≤ 0.5
10,U7C C34G A45G C60U A69U,≤ 0.5
11,U7C A14U A65C,≤ 0.5
12,U7C A42C U53A,≤ 0.5
13,U7C C11U G39C A45U,≤ 0.5
14,U7C C31G,0.81
15,U7C C31U,0.954
16,U7C C46A U64C,0.545
17,U7C C11G C24U G48A C66U,≤ 0.5
18,U7C G63A,0.856
19,U7C G67A A70U,≤ 0.5
20,U7C C22G C24A G25C,≤ 0.5
21,U7C A15G G17A,≤ 0.5
22,U7C A36G A43U,0.535
23,U7C G12A C24U C49A,≤ 0.5
24,U7C A20G C31U A43G U59A,≤ 0.5

row,Variant,yeast fitness
1,U7C A15G G18C C49U,≤ 0.5
2,U7C C29G G39A,≤ 0.5
3,U7C C24A C55A C62U A65C,≤ 0.5
4,U7C G10C C61G C62U,≤ 0.5
5,U7C C62G A69U,0.565
6,U7A U32G A37U C49U,0.642
7,U7A U19A C49U G56C G63C,≤ 0.5
8,U7C C30G U32C A40C C62U G67A,≤ 0.5
9,U7C A65U A69U,0.801
10,U7C A21G C33G C60U,≤ 0.5
11,U7C G41A A42C,0.543
12,U7C C11G G18A G44U A65C,≤ 0.5
13,U7C C31U U47C,≤ 0.5
14,U7C G39C U47A G58A G63A,≤ 0.5
15,U7C A65U,0.849
16,U7C U16A,0.812
17,U7C C29G G58C G67C,≤ 0.5
18,U7C U13C,0.836
19,U7C U8A C24G U64C,≤ 0.5
20,U7C A14G G17A A69U A70U,0.594
21,U7C C29U U47A C62G,≤ 0.5
22,U7C C24U A70G,0.666
23,U7C G9C U28C G41A,≤ 0.5
24,U7C G41A A42C G50C C62G,≤ 0.5

row,Variant,yeast fitness
1,U7C A21U C55A,0.586
2,U7C C34A,0.764
3,U7C C29G U47C U53G,≤ 0.5
4,U7C C29G A40U,0.665
5,U7C C55U,0.847
6,U7C U16G G17A C49U U59C C62A,≤ 0.5
7,U7C C11U C22A C29G C33U,≤ 0.5
8,U7C A20C C34A G63C,≤ 0.5
9,U7C C49G A69C,0.58
10,U7C C27G A69U,0.632
11,U7C C30G A40U A70U,≤ 0.5
12,U7C C29A U32C C60A,≤ 0.5
13,U7A U35C G41C A70U,≤ 0.5
14,U7A U28A,0.605
15,U7A U28C,0.711
16,U7C A15G,0.793
17,U7C A57U U64C G67C,0.501
18,U7C C27G C33G G44A,0.75
19,U7A U28A A69C,≤ 0.5
20,U7C C33G A36G C49A G68C,≤ 0.5
21,U7C C22U C29G,≤ 0.5
22,U7C A43G A65C,0.591
23,U7C A14G C29U C31U C33U C49U,≤ 0.5
24,U7C A15G A20U C24G U35C A36C C66U,≤ 0.5

row,Variant,yeast fitness
1,U7C G41A A42C G50C C66U,0.548
2,U7C A37U G39C A43U C55G,≤ 0.5
3,U7C G38A,0.881
4,U7C G38C,0.715
5,U7C C11G C24U G48A A57G C66U A70C,≤ 0.5
6,U7C A14U C24G C30U A43G,≤ 0.5
7,U7C C27A C66A,≤ 0.5
8,U7A U19A C27A C30U G41C A43U C49A,≤ 0.5
9,U7C G18A U35A A43U U54C A65G,≤ 0.5
10,U7C G58A G67A,0.62
11,U7C C31G C34U A57U,≤ 0.5
12,U7C C61U A70G,0.712
13,U7C C30U G44A G56A,0.522
14,U7C G9C G41A,≤ 0.5
15,U7A U53C,0.604
16,U7C G50C A70G,≤ 0.5
17,U7A U19G U26C C29G,≤ 0.5
18,U7C A14C G51A,≤ 0.5
19,U7C C31U C46U,0.532
20,U7C C49G,0.774
21,U7C C49A,0.732
22,U7C A14G C22G,≤ 0.5
23,U7A U19A A20C A40G A69U,0.503
24,U7C A15U C49U C62U,0.673

row,Variant,yeast fitness
1,U7C A21C,0.606
2,U7C A21U,0.769
3,U7A U13G G41A,≤ 0.5
4,U7C C30A,0.794
5,U7C C30G,0.579
6,U7C C33U G58A C66A,≤ 0.5
7,U7A U8G C30G G63A,≤ 0.5
8,U7C C30U G39C U54C U64C,≤ 0.5
9,U7C C31G U32C G48C G50A A65U,≤ 0.5
10,U7C C66U,0.921
11,U7C A21G C29A G48C,0.555
12,U7C G50A,0.684
13,U7A U8G G51A A69C,≤ 0.5
14,U7C C22U U53A,0.71
15,U7C A40U,0.793
16,U7C A40G,0.822
17,U7C A20G C30A,≤ 0.5
18,U7C C22A C31U A57C G58A A69G,≤ 0.5
19,U7C G18A C31A U59A,≤ 0.5
20,U7C C29G C49U U64A G68A,≤ 0.5
21,U7C G12C,0.914
22,U7C G10C C49U A65G,≤ 0.5
23,U7C G10A G41C U64G A65C,≤ 0.5
24,U7C C46G G50A C62G U64C,0.695

row,Variant,yeast fitness
1,U7C C11G U32G C61U,0.59
2,U7C G9A A14C C33G G50C C60G U64A,0.618
3,U7C G12A U13C U26C,0.565
4,U7C G12A G41A A42C G50C A70G,0.53
5,U7C C27A G51C C60U A69C,≤ 0.5
6,U7C,1.01
7,U7C A15C G38A A45G G52A C61G,0.558
8,U7C G10A C24G C62A,≤ 0.5
9,U7A U28G C30A G52A A69U,0.607
10,U7C G10A C24G,≤ 0.5
11,U7C C31G G38C A43U C62G,≤ 0.5
12,U7C A36U G50C C60A G63A,≤ 0.5
13,U7C A15G A20U C24G U35C A36C C61A,≤ 0.5
14,U7C C27U A36C G56C G68A A70U,≤ 0.5
15,U7C A21U C22A C49U G50C A69U,≤ 0.5
16,U7C A57G,0.842
17,U7C A57C,0.612
18,U7C U16A C31U A43C,0.722
19,U7C A45U U54C,0.557
20,U7C C33U A65U,≤ 0.5
21,U7C G52A,0.69
22,U7C C62U A65U,0.542
23,U7C A15C G25A G38A A45G G52A C61G,≤ 0.5
24,U7C A15U G39A,0.623

row,Variant,yeast fitness
1,U7C A20G,0.819
2,U7C A20U,0.722
3,U7C C27U C60A,≤ 0.5
4,U7C U26A U54C,≤ 0.5
5,U7C U26C A36G A42G G48C A65C,≤ 0.5
6,U7C U26C U53A,≤ 0.5
7,U7C A14G,0.86
8,U7C A14C,0.679
9,U7C C24U C31A A42G U54A C55G,≤ 0.5
10,U7C A20G A69C,0.594
11,U7C C24U,0.855
12,U7C G51A,0.856
13,U7C G51C,0.6
14,U7C C33G A37U A40C A69U,0.533
15,U7A U19G G58A A69C,0.527
16,U7C G23A G56C G68A,≤ 0.5
17,U7C C11U U32C G39C G67C,≤ 0.5
18,U7A U16C C29U C31A C66G G67U,≤ 0.5
19,U7C G18A C31A,0.541
20,U7A U16C G17A C29U C31A C66G G67U,≤ 0.5
21,U7C C61U U64A A69G,0.535
22,U7A U8G C30G,≤ 0.5
23,U7C G25C U47C,0.622
